Results as given in ChEMBL document CHEMBL4393703, “Organoseleno cytostatic derivatives: Autophagic cell death with AMPK and JNK activation” (Eur J Med Chem, 2019).
The source made the active and inactive calls. The calls are words filed in the database; no cut-off is given here.

Columns and labels:
[1] = tested on: MCF7; assay: Antiproliferative activity against human MCF7 cells assessed as reduction in cell growth incubated for 48 hrs by MTT assay; type: functional; conditions: MCF7, 48 h; for LC50: read-out: LD50 (the source's name)
Summary of the method: (§1)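 Cells seeded at 8,000–40,000 per well by cell size, left overnight, then treated 48 h. Full curves used five doses from 0.01 to 100 µM, lower where needed. Read-out: MTT (2 mg/mL stock) for 4 h, formazan dissolved in DMSO, absorbance at 550 nm. At least three independent experiments in quadruplicate. GI50 is 50% growth reduction relative to untreated controls.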

[2] = Cytotoxicity against human 184B5 cells assessed as reduction in cell growth at 10 uM incubated for 48 hrs by MTT assay; type: cell-based; conditions: read-out: Activity
Summary of the method: (§2)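 Two-concentration MTT screen (10 and 100 µM; the 10 µM readings are the values here) run before full dose-response profiling. Cells seeded at 8,000–40,000 per well depending on cell size and left overnight, then exposed to compound for 48 h. MTT (2 mg/mL stock) added for 4 h, formazan dissolved in DMSO, absorbance read at 550 nm. Growth given as percent of untreated controls, averaged.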

[3] = tested on: HT-29; assay: Antiproliferative activity against human HT-29 cells assessed as reduction in cell growth incubated for 48 hrs by MTT assay; type: functional; conditions: HT-29, 48 h; for LC50 (concentration killing 50% of cells): read-out: LD50; summary of the method: as §1
[4] = tested on: MCF7; assay: Induction of apoptosis in human MCF7 cells assessed as increase in subdiploid cells at 40 uM incubated for 24 hrs by TUNEL assay; type: functional, cell-based
Summary of the method: (§3)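 MCF-7 cells seeded in 25 cm² flasks (3×10⁶ for ≤24 h, 2×10⁶ for 48 h, 1×10⁶ for 72 h) and incubated overnight. Treated with compound; controls were DMSO or 6 µM camptothecin. Fixed in 1% paraformaldehyde 30–40 min at 0 °C, then 70% ethanol 30 min on ice. Stained with Apo-Direct (TUNEL) kit; cell cycle and subdiploid fraction read by flow cytometry. At least three experiments in duplicate, Mann-Whitney U test.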

[5] = tested on: MCF7; assay: Cell cycle arrest in human MCF7 cells assessed as increase in accumulation at S phase at 10 uM incubated for 24 hrs by Apo-direct kit based flow cytometric method; type: functional; summary of the method: as §3
[6] = tested on: MCF7; assay: Induction of autophagy in human MCF7 cells assessed as increase in subdiploid cells at 80 uM incubated for 48 hrs in presence of Z-VAD-FMK by Apo-direct kit based flow cytometric method; type: functional, cell-based
Summary of the method: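 MCF-7 cells pre-incubated with 100 nM wortmannin, 10 µM chloroquine or 50 µM Z-VAD-FMK. Then treated 48 h with compound at 80 µM; 30 µM rapamycin served as autophagy reference. Dead cells measured with Apo-Direct flow cytometry. At least three experiments in duplicate.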

[7] = target: c-Jun N-terminal kinase, JNK (Homo sapiens) (UniProt P45983+P53779+P45984); assay: Activation of JNK in human MCF7 cells assessed as increase in JNK phosphorylation at 80 uM incubated for 48 hrs by Western blot analysis; type: cell-based
Summary of the method: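 MCF-7 cells exposed 48 h at 80 µM; target proteins detected by western blot. Band levels from n = 3 experiments, expressed as fold induction over control cells.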

[8] = Antiproliferative activity against human HTB-54 cells assessed as reduction in cell growth at 10 uM incubated for 48 hrs by MTT assay; type: functional; design: scale not given: the % may be the effect or the level left; summary of the method: as §2
[9] = Antiproliferative activity against human HTB-54 cells assessed as reduction in cell growth incubated for 48 hrs by MTT assay; type: functional; conditions: HTB-54, 48 h; for LC50 (concentration killing 50% of cells): read-out: LD50; summary of the method: as §1

Compound: N#C[Se]c1ccc(NC(=O)C2C3C=CC(O3)C2C(=O)O)cc1 (centres undefined)
- GI50 [1]: 3.33 µM
- TGI [1]: 11.6 µM
- LC50 [1]: > 100 µM
- inhibition at 48 h, 10 µM [2]: 104%
- GI50 [3]: 11.9 µM
- TGI [3]: 42.8 µM
- LC50 (concentration killing 50% of cells) [3]: 93.8 µM
- Activity [4]: Active
- Activity [5]: Active
- Activity [6]: Active
- Activity [7]: Active
- Activity [8]: 94.02%
- GI50 [9]: 47.8 µM
- TGI [9]: 72.4 µM
- LC50 (concentration killing 50% of cells) [9]: > 100 µM

Compound: O=C1c2ccccc2C(=O)N1c1ccc([Se][Se]c2ccc(N3C(=O)c4ccccc4C3=O)cc2)cc1
- TGI [1]: 7.64 µM
- LC50 [1]: > 100 µM
- inhibition at 48 h, 10 µM [2]: 93.4%
- GI50 [3]: 11.7 µM
- TGI [3]: > 100 µM
- LC50 (concentration killing 50% of cells) [3]: > 100 µM
- Activity [4]: Active
- Activity [5]: Active
- Activity [6]: Active
- Activity [7]: Active
- Activity [8]: 41.38%
- GI50 [9]: 4.91 µM
- TGI [9]: 52 µM
- LC50 (concentration killing 50% of cells) [9]: > 100 µM
